Screening data: PubChem, The Scripps Research Institute Molecular Screening Center
Hits are enriched below; roughly 1.6% of the tested compounds scored in any of these assays.
procasp7 counter: counter-screen for procaspase-3 activators: activators of human procaspase-7; P55210; recombinant procaspase-7, Ac-DEVD-pNA absorbance 405 nm; D23A/D198A/D206A triple mutant, cannot self-cleave; scale: DMSO 0, 5 µM enzyme 100; activation, % at 8.5 µM; hit rate 0.093% among 330,000; AID 463210;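 active = percent activation above the screen-wide mean plus 3 SD, cut at about 25% in these data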
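Assay system: Uncleavable procaspase-7 mutant enzyme / Input: 2 µM procaspase-7 mutant as dispensed / Dosing: single nominal 8.5 µM compound dose, 0.8% DMSO final / Timing: 1 h enzyme–compound preincubation and 2 h substrate reaction, both 25 °C / Detection: p-Nitroaniline absorbance at 405 nm, read at 0 and 120 min / Replication: singlicate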
sPLA2-III inh: Inhibits HGIII-sPLA2 liposome hydrolysis, primary screen. hit rate 0.56% among 370,000. Q9NZ20. QFRET BODIPY PC-A2 liposome hydrolysis, fluorescence. inhibition, % at 12.2 µM;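 active = inhibition above mean plus 3 SD of compounds lying within the high and low control bounds, cut at about 19% in these data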;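 also: 0% = median of test compound wells and 100% = no enzyme DMSO wells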
Target sequence (Q9NZ20 whole entry, looked up): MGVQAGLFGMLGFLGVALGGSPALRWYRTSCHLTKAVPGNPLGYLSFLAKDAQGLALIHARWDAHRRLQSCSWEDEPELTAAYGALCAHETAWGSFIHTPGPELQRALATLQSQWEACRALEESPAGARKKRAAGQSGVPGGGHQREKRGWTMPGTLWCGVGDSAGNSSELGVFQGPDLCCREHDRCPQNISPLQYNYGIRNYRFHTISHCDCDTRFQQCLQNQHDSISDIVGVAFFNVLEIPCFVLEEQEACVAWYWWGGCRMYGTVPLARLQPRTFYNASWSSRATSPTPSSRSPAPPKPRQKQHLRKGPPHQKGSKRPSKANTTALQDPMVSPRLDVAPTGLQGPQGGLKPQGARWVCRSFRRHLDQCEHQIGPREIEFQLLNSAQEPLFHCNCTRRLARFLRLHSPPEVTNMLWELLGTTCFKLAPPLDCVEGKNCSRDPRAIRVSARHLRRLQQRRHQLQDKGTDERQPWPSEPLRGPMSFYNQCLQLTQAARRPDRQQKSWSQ
proCasp3 act: activates human procaspase-3 | AID 463141 | hit rate 0.11% among 330,000 | P42574 | recombinant procaspase-3 D3A, Ac-DEVD-pNA absorbance 405 nm | activation, % at 8.5 µM;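 active = activation above the mean of all tested compounds plus 3 SD, cut at about 21% in these data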;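 also: 0% = DMSO alone and 100% = DMSO wells spiked with extra 5 µM PC-3 D3A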
Target sequence (P42574 whole entry D9A/D28A/D175A): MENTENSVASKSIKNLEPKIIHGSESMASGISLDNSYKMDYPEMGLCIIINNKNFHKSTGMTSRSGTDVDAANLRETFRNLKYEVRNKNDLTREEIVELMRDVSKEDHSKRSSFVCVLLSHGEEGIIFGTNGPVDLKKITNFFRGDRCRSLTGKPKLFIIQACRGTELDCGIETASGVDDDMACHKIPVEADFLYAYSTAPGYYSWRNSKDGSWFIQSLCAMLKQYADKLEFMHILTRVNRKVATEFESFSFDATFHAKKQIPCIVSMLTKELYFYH
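Compound: 8.5 µM single point, 0.8% DMSO / Material: Autoprocessing-dead procaspase-3 D3A mutant enzyme / Timing: 1 h preincubation plus 2 h reaction at 25 °C / Medium: Zinc-free HEPES/NaCl buffer with 0.01% Triton X-100 at pH 7.4 / Technique: 405 nm absorbance of p-nitroaniline, reads at 0 and 120 min / Repeats: one well per compound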
PLCg1 inh: PLC-gamma1 (human) inhibition, primary screen. inhibition, % at 12.2 µM. P19174. AID 720700. purified PLC-gamma1, fluorogenic substrate, fluorescence. hit rate 0.84% among 370,000; in the data active = inhibition above about 9.5%
PLC-beta3 inh: inhibitors of human phospholipase C beta3 | Q01970 | Purified PLC-beta3, fluorogenic substrate, fluorescence | inhibition, % at 12.2 µM | hit rate 0.18% among 370,000 | AID 720704;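 also: 0% = median of compound wells on plate and 100% = full blocker control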
PLCg1 ctr: inhibits human PLC-gamma1 in PLC-beta3 counter-screen | shares compounds with PLCg1 inh | purified PLC-gamma1, fluorogenic substrate, fluorescence | inhibition, % at 12.3 µM | hit rate 3.1% among 3,300 | AID 743258; in the data active = inhibition above about 9.5%
PLCbeta3 conf: confirmation of human PLC-beta3 inhibitors; AID 743261; hit rate 1% among 3,300; purified PLC-beta3, fluorogenic substrate fluorescence; shares compounds with PLCg1 inh; inhibition, % at 12.3 µM
Active calls of the source: *; nt = no result given. Rule as the data show it, unless noted: active = inhibition above about 11%; inactive = the rest.

SMILES | procasp7 counter | sPLA2-III inh | proCasp3 act | PLCg1 inh | PLC-beta3 inh | PLCg1 ctr | PLCbeta3 conf
COC(=O)C(C)(C)c1cccnc1C#N | nt | 5.6 | nt | 75.6* | 2.2 | 76.8* | -0.6
Cc1cccc(C)c1NC(=O)CN(C)C(=O)c1ccccc1Sc1ccccc1C#N | -0.6 | -7.9 | -1.4 | 2.4 | -2.6 | nt | nt
O=C(OCc1cn(Cc2ccccc2)nn1)N1CCCC1 | nt | -1.4 | nt | 2.7 | 2.9 | nt | nt
O=C(Cc1ccccc1)NC1CCCc2c1cnn2-c1ccc(F)cc1F (stereo unspecified) | nt | 15.5 | nt | 2.7 | -1.5 | nt | nt
COc1ccc(-c2nc(-c3ccccc3)c(-c3cc([N+](=O)[O-])ccc3C)[nH]2)cc1O | 9.9 | -17.6 | 2.3 | 0.3 | 2.5 | nt | nt
CCC(CC)c1nnc(NC(=O)c2cc(C(=O)OC)cc([N+](=O)[O-])c2)s1 | -6.5 | -11.4 | -13.9 | 11.8* | -0.1 | -4.3 | -1.9
CCN(Cc1ccccc1)C(=O)Cn1cc2c(n1)CCCC2 | -8.6 | 4.4 | 3.6 | 10.1* | 6.4 | -5.7 | -1.5
CCOC(=O)C1(CC2CCCCO2)CCN(Cc2cn[nH]c2-c2cccc(F)c2)CC1 (stereo unspecified) | 0.2 | 0.3 | -1.8 | -2.4 | -7.3 | nt | nt
COc1cc(C2C3=C(CC(C)(C)CC3=O)Nc3c2c(=O)[nH]c(=O)n3Cc2ccccc2)ccc1O (stereo unspecified) | 12.7 | -33.2 | 9.5 | -26.1 | -31.3 | nt | nt
COc1ccc(OCCC(=O)OCC(=O)c2ccc[nH]2)cc1 | 4.2 | -4.5 | 5.2 | -0.3 | -5.5 | nt | nt
CC(=O)Nc1ccc(N2CC(C)(C)C2=O)cc1 | 9.0 | 9.3 | 7.7 | 13.0* | 5.4 | -3.1 | 0.8
COc1cc(C(=O)OCC(=O)N2CCCC2)cc2c1OCCO2 | -5.2 | -1.6 | 8.6 | -0.1 | 1.6 | nt | nt
COc1ccc(C(=O)Nc2ccc(S(=O)(=O)Nc3ncccn3)cc2)cc1OC | -2.8 | 0.1 | -6.5 | 3.8 | 13.7* | -9.2 | -5.0
N#CCNC(=O)C1c2ccccc2Oc2ccccc21 | -7.6 | 0.0 | 4.5 | 12.6* | 0.2 | -2.8 | 1.2
CC(Oc1ccc2c(=O)c(-c3ccc(Cl)cc3)c(C(F)(F)F)oc2c1)C(=O)O (stereo unspecified) | -1.6 | -13.1 | -4.2 | 0.0 | -8.8 | nt | nt
CS(=O)(=O)c1ccc(Nc2nc(C(N)CCc3ccccc3)cs2)cc1 (stereo unspecified) | nt | 0.6 | nt | -17.3 | -18.8 | nt | nt
CCCCCCSc1cc(C)nc2ncnn12 | 2.4 | 14.3 | -3.5 | -3.2 | -0.3 | nt | nt
S=C(Cc1ccc(-c2ccccc2)cc1)N1CCOCC1 | 5.5 | -1.7 | 9.0 | 9.9* | -3.8 | -6.8 | -3.3
Cc1cccc(N(C)C(=O)CCS(=O)(=O)c2cc3c(cc2Cl)NC(=O)CO3)c1 | -6.3 | -4.9 | -3.6 | 0.8 | 4.5 | nt | nt
COC(=O)CC(C(=O)Nc1cc(C(=O)OC)cc(C(=O)OC)c1)N1CCN(C)CC1 (stereo unspecified) | 8.7 | 8.5 | -6.8 | 14.3* | 11.3* | -3.8 | 0.3
COC(=O)c1ccc(Cn2ccc3ccc(-c4ccc5ccn(C(=O)c6ccccc6C)c5c4)cc32)cc1 | nt | 0.6 | nt | -54.6 | -71.8 | nt | nt
COc1cc(/C=N/N=C(/N)c2nonc2N)cc(Br)c1OCc1ccccc1C | 1.6 | -3.4 | 1.8 | 2.0 | 3.4 | nt | nt
CCN1CCN(c2nc(N)c([N+](=O)[O-])c(Nc3ccc(C)cc3)n2)CC1 | 11.8 | -13.8 | -2.1 | 13.1* | 7.9 | -6.1 | 5.2
COC(=O)c1cc(C(=O)Nc2nnc(CC(C)C)s2)cc([N+](=O)[O-])c1 | -2.9 | -0.8 | 4.9 | -0.1 | 2.9 | nt | nt
Cc1cccc(N(Cc2ccccc2)C(=O)CN2C(=O)NC3(CCCCC3C)C2=O)c1 (stereo unspecified) | 2.0 | -12.8 | -5.0 | 2.0 | 2.3 | nt | nt
SMILES | procasp7 counter | sPLA2-III inh | proCasp3 act | PLCg1 inh | PLC-beta3 inh | PLCg1 ctr | PLCbeta3 conf
CC(C)C[C@@H](CNCC(=O)[C@H](Cc1ccccc1)NC(=O)c1[nH]cnc1C(=O)N[C@@H](C)CN)NC(=O)c1nc[nH]c1C(=O)N[C@@H](C)C(=O)O | nt | 7.8 | nt | 2.7 | 2.4 | nt | nt
Cc1ccc(S(=O)(=O)N2OC(c3ccccc3)C[C@H]2CC=C(c2ccccc2)c2ccccc2)cc1 (stereo partly specified) | nt | -8.5 | nt | 0.6 | 4.2 | nt | nt
Cn1cc(-c2nnnn2-c2ccccc2)c(=O)c2ccccc21 | 0.5 | 10.0 | -7.2 | 4.6 | 11.8* | -20.7 | 0.3
CCc1ccc(C=NN2CCN(Cc3ccc(C)cc3C)CC2)cc1 | nt | 1.8 | nt | -2.8 | 1.9 | nt | nt
O=C(c1ccco1)N(CC1CCCO1)c1nc(-c2ccccc2)cs1 (stereo unspecified) | 3.5 | 1.2 | 2.8 | -1.4 | -5.2 | nt | nt
CN1/C(=C\C(=O)Nc2ccc(Br)cc2)C(C)(C)c2ccccc21 | -0.8 | 15.3 | -6.1 | -5.2 | -4.5 | nt | nt
COc1ccc(C(=O)COC(=O)[C@H](C)Nc2ccc(C(F)(F)F)cc2[N+](=O)[O-])cc1 | 7.0 | 8.1 | 6.9 | 11.5* | 6.3 | -0.8 | -2.9
Cc1cc(NC(=O)CSc2nnc3c4c(C)c(C)sc4ncn23)no1 | 4.0 | 6.7 | -6.8 | -6.0 | 11.8* | -3.6 | -2.2
COCC(=O)N1CCCC(CNS(=O)(=O)c2ccc(OC)cc2)C1 (stereo unspecified) | 1.4 | 8.3 | -0.5 | 14.2* | 4.6 | -5.4 | -6.1
OCc1nc2ccccc2n1Cc1ccc(Cl)cc1 | -5.2 | 2.4 | -2.5 | 10.2* | 1.4 | -10.2 | -4.7
C[N+](C)(C)CCCCCC[N+](C)(C)C | 5.5 | 2.7 | -3.4 | 2.5 | 3.0 | nt | nt
O=C(c1ccc(S(=O)(=O)N2CCCCCC2)cc1)N1CCN(c2ccccc2F)CC1 | 5.7 | 4.4 | -0.7 | 12.3* | -1.3 | -3.9 | -1.3
COC(=O)c1sc(N)c(C(=O)OC)c1CSc1nnc(-c2ccccc2Cl)n1C | -2.2 | -1.0 | -5.1 | 1.2 | -0.9 | nt | nt
Cn1c(O)c(/C=N/NC(=O)c2cc3ccccc3cc2O)c2ccccc21 | -14.7 | 0.5 | -5.6 | -48.7 | -79.5 | nt | nt
O=C(CCN1CCN(c2ccccc2F)CC1)Nc1ccccc1F | 4.1 | 10.4 | -2.2 | 10.9* | 5.7 | -2.9 | -0.7
CCOc1ccc(S(=O)(=O)NCCC(=O)N2CC(C)CC(C)C2)cc1 (stereo unspecified) | 6.3 | -4.4 | 2.6 | 0.7 | -5.5 | nt | nt
COC(=O)[C@H](CC(C)C)NC(=O)Nc1ccc2c(c1)OCCO2 | 1.8 | 6.3 | -7.3 | 12.3* | 8.7 | -5.1 | -2.8
CCOc1cccc(/C=N\NC(=O)Cc2cccs2)c1O | nt | -18.5 | nt | -69.3 | -90.1 | nt | nt
O=C(COC(=O)COc1ccccc1[N+](=O)[O-])NCc1ccc2c(c1)OCO2 | 6.0 | -7.9 | -6.0 | 13.5* | 8.2 | -5.2 | 0.2
C#CCN(CC=C)C(=O)c1ccc2nc(C3CCCCC3)oc2c1 | -7.5 | -41.7 | 10.0 | 9.5* | 0.1 | -4.5 | -3.3
